Target: T1, fibrin (Rattus norvegicus, UniProt P02680+P06399+P14480)
T1 sequence (P06399 20-550 isoform P06399-2 limits assumed): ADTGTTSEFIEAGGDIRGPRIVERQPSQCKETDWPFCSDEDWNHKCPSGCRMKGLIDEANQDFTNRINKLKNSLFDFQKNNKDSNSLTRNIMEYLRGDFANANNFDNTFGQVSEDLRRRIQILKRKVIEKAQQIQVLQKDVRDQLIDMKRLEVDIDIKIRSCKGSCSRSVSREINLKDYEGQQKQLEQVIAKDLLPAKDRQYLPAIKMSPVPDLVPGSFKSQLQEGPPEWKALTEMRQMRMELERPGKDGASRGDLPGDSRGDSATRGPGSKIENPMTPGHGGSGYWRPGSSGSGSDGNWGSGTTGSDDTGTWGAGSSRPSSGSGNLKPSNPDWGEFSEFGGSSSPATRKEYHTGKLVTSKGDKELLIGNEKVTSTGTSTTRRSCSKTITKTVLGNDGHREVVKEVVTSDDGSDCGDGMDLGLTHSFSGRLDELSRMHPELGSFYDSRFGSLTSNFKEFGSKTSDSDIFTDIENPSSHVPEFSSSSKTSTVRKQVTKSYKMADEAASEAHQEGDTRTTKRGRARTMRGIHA
T1 sequence (P14480 33-479 limits assumed): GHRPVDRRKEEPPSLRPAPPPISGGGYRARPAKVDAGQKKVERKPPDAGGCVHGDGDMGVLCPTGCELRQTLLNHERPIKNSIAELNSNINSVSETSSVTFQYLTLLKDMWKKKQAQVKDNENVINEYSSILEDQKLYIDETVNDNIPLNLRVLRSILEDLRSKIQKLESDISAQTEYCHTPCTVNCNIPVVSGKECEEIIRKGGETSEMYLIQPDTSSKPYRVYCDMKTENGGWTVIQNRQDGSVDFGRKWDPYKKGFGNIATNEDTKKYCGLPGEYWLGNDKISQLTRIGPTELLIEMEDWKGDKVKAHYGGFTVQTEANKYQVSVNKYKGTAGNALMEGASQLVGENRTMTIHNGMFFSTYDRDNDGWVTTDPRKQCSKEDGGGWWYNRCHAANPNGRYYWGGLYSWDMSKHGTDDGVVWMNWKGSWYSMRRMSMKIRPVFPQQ
T1 sequence (P02680 26-437 isoform P02680-2 limits assumed): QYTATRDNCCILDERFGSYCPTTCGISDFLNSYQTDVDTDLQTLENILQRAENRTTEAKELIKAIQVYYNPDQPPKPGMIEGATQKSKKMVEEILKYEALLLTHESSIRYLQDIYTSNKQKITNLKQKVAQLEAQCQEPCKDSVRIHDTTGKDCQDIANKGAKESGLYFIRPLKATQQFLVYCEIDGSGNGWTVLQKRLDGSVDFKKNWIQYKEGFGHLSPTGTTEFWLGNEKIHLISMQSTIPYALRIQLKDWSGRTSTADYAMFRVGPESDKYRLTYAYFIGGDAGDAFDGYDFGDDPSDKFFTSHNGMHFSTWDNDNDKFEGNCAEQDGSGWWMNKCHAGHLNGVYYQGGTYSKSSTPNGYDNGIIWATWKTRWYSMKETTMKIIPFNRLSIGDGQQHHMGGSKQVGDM
Test: brain autoradiography, embolic stroke with rtPA or vehicle
Type: in vivo
Details: rtPA-treated animals
Procedure, shortened: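 Rats with embolic clot in ICA/MCA got ~300 μCi probe (0.3–0.4 mL, saline flush) 15–30 min after surgery. About 1 h after clot injection they received rtPA (10 mg/kg i.v., 10% bolus, 90% infused over 30 min) or 1 mL saline. Euthanised after 45 min baseline plus 90 min PET. 2 mm brain sections autoradiographed; ipsilateral/contralateral ICA-MCA ROI activity ratio; mean ± S.E.M.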

ipsilateral to contralateral ICA-MCA ratio by autoradiography with FBP7: ~1
Substance: rtPA: recombinant tissue plasminogen activator (alteplase), thrombolytic treatment

Reference: article PMC4102658 (Circulation. Cardiovascular imaging, 2014)
